Measurements: ChEMBL document CHEMBL1150672, “Chemical transformations on botryane skeleton. Effect on the cytotoxic activity” (J Nat Prod, 2003)
Converted amounts (≈) assume the structure as drawn.

Tests used:
[1] = Cytotoxicity against human IMR90 cells after 24 hrs by MTT assay; assay type: cell-based, IMR-90; details: read-out: ID50
Outline: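 IMR-90 embryonic fibroblasts (ATCC) were grown in DMEM with 10% FCS and 1% glutamine at 37 °C, 5% CO2. Cells were plated at 4 or 8×10^3/well and attached overnight. They were treated 24 h, in duplicate, with compounds from methanol stocks diluted in medium, with a methanol blank. MTT (5 mg/mL stock) was added for 4 h, formazan dissolved in DMSO, and read at 550 nm.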

[2] = Cytotoxicity against HUVEC after 24 hrs by MTT assay; assay type: cell-based; details: human, read-out: ID50
Outline: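 Primary HUVEC from newborns, grown in DMEM/medium 199 with 20% FCS, 10 mM HEPES, heparin and ECGS at 37 °C, 5% CO2. Cells were seeded at 4 or 8×10^3/well and attached overnight. Compounds were added from methanol solutions diluted in medium, with a methanol blank, for 24 h in duplicate. MTT (5 mg/mL stock) was added for 4 h, formazan dissolved in DMSO, and A550 read.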

[3] = tested on: HT-1080; assay: Cytotoxicity against human HT1080 cells after 24 hrs by MTT assay; assay type: functional; details: HT-1080, 24 h, read-out: ID50 (the source's name)
Outline: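 HT-1080 cells (ATCC) were kept in DMEM with 10% FCS, 1% glutamine and 1% vitamins at 37 °C, 5% CO2. Cells were seeded at 4 or 8×10^3/well and attached overnight, then exposed for 24 h in duplicate to methanol-dissolved compounds diluted in medium, with a methanol blank. MTT (5 mg/mL stock) was given for 4 h, formazan solubilized in DMSO, and absorbance read at 550 nm.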

[4] = Cytotoxicity against human Hs 578T cells after 24 hrs by MTT assay; assay type: functional; details: read-out: ID50 (the source's name)
Outline: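 Hs578T cells (ATCC) were maintained in DMEM with 10% FCS, 1% glutamine and 10 μg/mL insulin. Cells were seeded at 4 or 8×10^3/well and allowed to adhere overnight at 37 °C. They were exposed 24 h, in duplicate, to compounds in methanol diluted with medium, with a methanol blank. MTT (5 mg/mL stock) was added for 4 h, formazan dissolved in DMSO, and A550 measured.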

[5] = Cytotoxicity against human U87MG cells after 24 hrs by MTT assay; assay type: functional, U-87MG ATCC; details: U-87 MG, read-out: ID50 (the source's name)
Outline: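 U87-MG glioblastoma cells (ATCC) were grown in MEM with 10% FCS, 1% sodium pyruvate and 1% nonessential amino acids. Cells were seeded at 4 or 8×10^3/well and adhered overnight at 37 °C. They were exposed 24 h, in duplicate, to methanol-dissolved compounds diluted in medium, with a methanol blank. MTT (5 mg/mL stock) was added for 4 h, formazan dissolved in DMSO, and absorbance read at 550 nm.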

[6] = tested on: MDA-MB-231; assay: Cytotoxicity against human MDA-MB-231 cells after 24 hrs by MTT assay; assay type: functional; details: MDA-MB-231, 24 h, read-out: ID50 (the source's name)
Outline: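 MDA-MB-231 cells (ATCC) were cultured in Leibovitz's L-15 with 10% FCS. Cells were seeded at 4 or 8×10^3/well and attached overnight at 37 °C. Compounds dissolved in methanol and diluted in medium were added for 24 h in duplicate, with a methanol blank. MTT (5 mg/mL stock) was added for 4 h, formazan taken up in DMSO, and A550 recorded.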

| SMILES | CC50 at 24 h [1] [µg/mL] | CC50 at 24 h [2] [µg/mL] | IC50 [3] [µg/mL] | IC50 [4] [µg/mL] | IC50 [5] [µg/mL] | IC50 [6] [µg/mL] |
| --- | --- | --- | --- | --- | --- | --- |
| C[C@@H]1C[C@H](O)[C@H]2C(C)(C)C[C@]3(C)COC[C@@H]1[C@@]23O | > 10 | > 10 | > 10 | > 10 | > 10 | > 10 |
| CC1(C)C[C@](C)(CO)c2c1ccc(CO)c2CO | > 10 | > 10 | > 10 | > 10 | > 10 | > 10 |
| CC(=O)O[C@H]1C[C@@H](C)C(C=O)=C2[C@@H]1C(C)(C)C[C@]2(C)CO [BOTRYENALOL] | > 10 | > 10 | > 10 | > 10 | > 10 | > 10 |
| CC(=O)O[C@H]1C[C@@H](C)[C@H](C=O)[C@@]2(O)[C@@H]1C(C)(C)C[C@]2(C)C=O [BOTRYDIAL] | 10 (≈ 32.2 µM) | 1 (≈ 3.22 µM) | 1 (≈ 3.22 µM) | 1 (≈ 3.22 µM) | 1 (≈ 3.22 µM) | 1 (≈ 3.22 µM) |
| COC(=O)[C@@]1(C)CC(C)(C)[C@@H]2[C@@H](O)C[C@@H](C)[C@H](C=O)[C@@]21O [METHYL BOTRYALOATE] | > 10 | > 10 | > 10 | > 10 | > 10 | > 10 |
| COC(=O)[C@H]1[C@H](C)C[C@H](OC(C)=O)[C@H]2C(C)(C)C[C@](C)(C(=O)OC)[C@@]12O [DIMETHYL BOTRYDIOATE] | > 10 | > 10 | > 10 | > 10 | > 10 | > 10 |
| CC(=O)O[C@H]1C[C@@H](C)[C@H](C(=O)O)[C@@]2(O)[C@@H]1C(C)(C)C[C@]2(C)C=O | > 10 | > 10 | > 10 | > 10 | > 10 | > 10 |
| CC(=O)O[C@H]1C[C@@H](C)C(C=O)=C2[C@@H]1C(C)(C)C[C@]2(C)C=O [BOTRYENEDIAL] | > 10 | 10 (≈ 34.2 µM) | 10 (≈ 34.2 µM) | 10 (≈ 34.2 µM) | 10 (≈ 34.2 µM) | 10 (≈ 34.2 µM) |
| CC(=O)O[C@H]1C[C@@H](C)[C@@H]2[C@@H](O)[C@H](O)[C@@]3(C)CC(C)(C)[C@H]1[C@]23O | > 10 | > 10 | > 10 | > 10 | > 10 | > 10 |
| Cc1ccc2c(c1CO)[C@@](C)(CO)C[C@@]2(C)CO | > 10 | > 10 | > 10 | > 10 | > 10 | > 10 |
| CC(=O)O[C@H]1C[C@@H](C)[C@H](C=O)[C@]2(O)[C@@H]1C(C)(C)C[C@@]2(C)C=O | 10 (≈ 32.2 µM) | 5 (≈ 16.1 µM) | 5 (≈ 16.1 µM) | 1 (≈ 3.22 µM) | 1 (≈ 3.22 µM) | 0.1 (≈ 0.322 µM) |
| CC(=O)O[C@H]1C[C@@H](C)[C@H](C(=O)O)[C@@]2(O)[C@@H]1C(C)(C)C[C@]2(C)C(=O)O [BOTRYDIOIC ACID] | > 10 | > 10 | > 10 | > 10 | > 10 | > 10 |
| COC(=O)[C@@]1(C)CC(C)(C)[C@@H]2[C@@H](OC(C)=O)C[C@@H](C)[C@H](C=O)[C@@]21O [METHYL ACETYLBOTRYALOATE] | > 10 | > 10 | > 10 | > 10 | > 10 | > 10 |
| CC(=O)O[C@H]1C[C@@H](C)[C@@H]2COC[C@@]3(C)CC(C)(C)[C@H]1[C@]23O | > 10 | > 10 | > 10 | > 10 | > 10 | > 10 |
| CC(=O)O[C@H]1C[C@@H](C)[C@@H]2COC(C)(C)OC[C@@]3(C)CC(C)(C)[C@H]1[C@]23O | > 10 | > 10 | > 10 | > 10 | > 10 | > 10 |
| CC(=O)O[C@H]1C[C@@H](C)[C@@H]2COC(=O)[C@@]3(C)CC(C)(C)[C@H]1[C@]23O | > 10 | > 10 | > 10 | > 10 | > 10 | > 10 |
| CC(=O)O[C@H]1C[C@@H](C)[C@@H]2[C@H](O)OC[C@@]3(C)CC(C)(C)[C@H]1[C@]23O | > 10 | > 10 | > 10 | > 10 | > 10 | > 10 |
| CC(=O)O[C@H]1C[C@@H](C)[C@H](C(=O)O)[C@@]2(O)[C@@H]1C(C)(C)C[C@]2(C)CO [BOTRYOLOIC ACID] | > 10 | > 10 | > 10 | > 10 | > 10 | > 10 |
| Cc1ccc2c(c1C=O)[C@@](C)(C=O)CC2(C)C | 10 (≈ 43.4 µM) | 5 (≈ 21.7 µM) | 1 (≈ 4.34 µM) | 1 (≈ 4.34 µM) | 5 (≈ 21.7 µM) | 10 (≈ 43.4 µM) |
| COC(=O)[C@@]1(C)CC(C)(C)[C@H]2C1=C(C=O)[C@H](C)C[C@@H]2O [METHYL BOTRYENALOATE] | > 10 | > 10 | > 10 | > 10 | > 10 | > 10 |
| CC(=O)O[C@H]1C[C@@H](C)[C@H](CO)[C@@]2(O)[C@@H]1C(C)(C)C[C@]2(C)CO [BOTRYDIOL] | > 10 | > 10 | > 10 | > 10 | > 10 | > 10 |
| CC(=O)O[C@H]1C[C@@H](C)[C@@H]2C(=O)OC[C@@]3(C)CC(C)(C)[C@H]1[C@]23O | > 10 | > 10 | > 10 | > 10 | > 10 | > 10 |
| C=CC1=C(/C(=C\C)CO)[C@@](C)(CO)CC1(C)C [SECOBOTRYTRIENDIOL] | > 10 | > 10 | > 10 | > 10 | > 10 | > 10 |
| C[C@@H]1CC=C2C(=C1C=O)[C@@](C)(C=O)CC2(C)C | 1 (≈ 4.3 µM) | 1 (≈ 4.3 µM) | 1 (≈ 4.3 µM) | 1 (≈ 4.3 µM) | 1 (≈ 4.3 µM) | 0.1 (≈ 0.43 µM) |
| CC(=O)O[C@H]1C[C@@H](C)[C@@H]2[C@@H](O)OC[C@@]3(C)CC(C)(C)[C@H]1[C@]23O [DIHYDROBOTRYDIAL] | > 10 | > 10 | > 10 | > 10 | > 10 | > 10 |
| CC(=O)O[C@H]1C[C@@H](C)[C@H](CO)C2=C1C(C)(C)C[C@]2(C)CO | > 10 | > 10 | > 10 | > 10 | > 10 | > 10 |
| CC(=O)O[C@H]1C[C@@H](C)[C@@H](C=O)[C@@]2(O)[C@@H]1C(C)(C)C[C@]2(C)C=O | 10 (≈ 32.2 µM) | 10 (≈ 32.2 µM) | 10 (≈ 32.2 µM) | 5 (≈ 16.1 µM) | 5 (≈ 16.1 µM) | 1 (≈ 3.22 µM) |
